Results as given in PubChem BioAssay.
Records with an inconclusive call do not appear. Active and inactive are the calls of the source.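 How the source made its calls, unless noted: active means viability increase at or above a cutoff of the median across tested compounds plus 3 SD (cut at about 8.5% in these data, passing the limit was not always enough); inconclusive means some gains above the cutoff, reason not given; inactive means the rest.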

How the values were obtained:
[1] = OD615 S. cerevisiae growth inhibition, permissive medium, pilot counter-assay, permissive growth control for S. cerevisiae lifespan shortening project (AID 705;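 active means growth inhibition above 25% in both replicates, a cutoff set 3 SD above the mean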); settings: OD615, 24 h, at 10 µM, stronger effect = higher value
How it was run: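 System – S. cerevisiae with engineered DeaD lifespan system · Buffer or medium – SC raffinose/galactose permissive medium · Schedule – cells pre-grown 4 h, then 24 h compound exposure, 30 °C humidified · Technique – culture turbidity as optical density at 615 nm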

[2] = Restrictive medium S. cerevisiae growth inhibition, OD615, pilot screen of yeast lifespan reduction project, restrictive growth control (AID 706;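 active means growth inhibition above a set limit, 3 SD over mean compound inhibition, in both replicates, cut at about 43% in these data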;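 further: modified DeaD lifespan yeast strain shifted to restrictive glucose medium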); settings: OD615, 48 h, at 10 µM, stronger effect = higher value
How it was run: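 Material: engineered S. cerevisiae DeaD strain / Medium: glucose-based CSMM-D restrictive medium / Compound: single dose of 10 µM compound final, 0.25% DMSO / Timing: 4 h pre-incubation, 48 h exposure at 30 °C / Technique: OD615 absorbance reading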

[3] = viability gain of MRP-1-high H69AR cells under doxorubicin, pilot screen, MRP-1 activator project, CellTiter-Glo, duplicate (AID 807); settings: H69AR viability with doxorubicin, CellTiter-Glo luminescence; at 10 µM; stronger effect = higher value;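 further: compound pretreatment 18-22 h then 72 h combined with doxorubicin; 0% = doxorubicin alone and 100% = vehicle without doxorubicin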
[4] = growth suppression of beta-catenin knockout HCT116, pilot screen, human colon tumor cells (AID 823;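 active means cell viability at or below a set limit in both duplicate runs, the limit being the all-compound median minus 4 SD, cut at about 23% in these data, passing the limit was not always enough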;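 further: 0% = wells killed by 20 µM Hyamine and 100% = untreated DMSO cell wells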); settings: CellTiter-Glo, 60 h, at 10 µM, stronger effect = lower value
[5] = growth suppression of PTEN-deleted HCT116, pilot screen, cell-based, HCT116 clonal line, CellTiter-Glo (AID 824;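 active means viability at or below 27.92% in each of two runs, the all-compound median minus 4 SD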;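 further: 0% = 20 µM Hyamine control and 100% = vehicle cell control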); settings: 60 h, at 10 µM, stronger effect = lower value
[6] = inhibitors of the yeast RAM network, pilot screen, dse1pr::URA3 reporter, 5-FOA selection (AID 869;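 active means inhibition over a set limit, the all-compound mean plus 3 SD, in both replicate runs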;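 further: 0% = DMSO wells with no growth and 100% = 10 µM 1-NA-PP1 with full growth; RAM network block rescues cells from 5-FOA so hits raise OD615 growth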); settings: S. cerevisiae dse1pr::URA3 5-FOA growth, OD615, 2 d; at 10 µM; stronger effect = higher value; strain carries analog-sensitive mutant Cbk1 kinase
[7] = RAM signaling pathway blockade in yeast – S. cerevisiae, Pdr1DBD-CYC8 efflux-inhibited sensitized strain, primary screen (AID 1298;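 active means RAM network inhibition above 8.4% in each of two replicates, 3 SD over the compound average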;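 further: 0% = DMSO untreated cells without growth and 100% = 10 µM 1-NA-PP1 full growth; higher means more yeast growth rescued from 5-FOA killing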); settings: S. cerevisiae cbk1-as DSE1-URA3 strain, 5-FOA growth OD615, 2 d; at 50 µM; stronger effect = higher value

CCN(CC)P1(=O)OC(c2cc(OC)c(OC)c(OC)c2)=Nc2c1c(C)nn2-c1ccccc1 (stereo not given)
inactive: growth inhibition [1] -7.12% | growth inhibition [2] -13.3% | viability increase [3] -2.38% | viability [4] 95.8% | viability [5] 92.8% | inhibition [6] 1.87% | RAM network inhibition [7] 2.4%

Cc1c(C(=O)OCC2CCCO2)[nH]c2c1C(=O)CC(c1ccc(N(C)C)cc1)C2 (stereo not given)
inactive: growth inhibition [1] -4.14% | growth inhibition [2] 3.2% | viability increase [3] -0.25% | viability [4] 67.7% | viability [5] 71.5% | inhibition [6] 1.09% | RAM network inhibition [7] 6.62%

O=C(CCn1c(=O)sc2ccccc21)NCCN1CCOCC1
inactive: growth inhibition [1] -3.08% | growth inhibition [2] -14.8% | viability increase [3] -1.01% | viability [4] 101% | viability [5] 106% | inhibition [6] 1.49% | RAM network inhibition [7] 1.56%

COc1ccc(S(=O)(=O)Nc2cc(Cl)ccc2OC)cc1
active: viability [4] 16.5% | viability [5] 17.1%
inactive: growth inhibition [1] -12.3% | growth inhibition [2] -21.9% | viability increase [3] -6.67% | inhibition [6] 0.78% | RAM network inhibition [7] 6.09%

CCSc1nnc(Cn2c(=O)sc3ccccc32)n1C
inactive: growth inhibition [1] -8.03% | growth inhibition [2] 5.23% | viability increase [3] -0.33% | viability [4] 95.7% | viability [5] 96.2% | inhibition [6] 0.71% | RAM network inhibition [7] -0.45%

CC1(C)CC(=O)C(C=NCCN2CCN(C(=O)CC3CCCC3)CC2)=C(O)C1
inactive: growth inhibition [1] -24.8% | growth inhibition [2] -8.86% | viability increase [3] -1.93% | viability [4] 96.9% | viability [5] 95.2% | inhibition [6] 1.25% | RAM network inhibition [7] 7.49%

CC(C)(C)c1ccc(-c2nnc3sc(-c4ccccn4)nn23)cc1
inactive: growth inhibition [1] -19.2% | growth inhibition [2] -24.6% | viability increase [3] 0.61% | viability [4] 100% | viability [5] 89.2% | inhibition [6] 2.01% | RAM network inhibition [7] 1.31%

CCOC(=O)CCc1c(C)c2c(C)nn(-c3ccccc3)c2[nH]c1=O
inactive: growth inhibition [1] -2.26% | growth inhibition [2] -0.33% | viability increase [3] -1.19% | viability [4] 99% | viability [5] 95.9% | inhibition [6] 1.65% | RAM network inhibition [7] 1.84%

CCn1c2ccccc2c2cc(NC(=O)c3ccco3)ccc21
inactive: growth inhibition [1] -4.29% | growth inhibition [2] -0.22% | viability increase [3] -3.74% | viability [4] 96.1% | viability [5] 93% | inhibition [6] 0.345% | RAM network inhibition [7] 0.96%

COc1ccc(C2=NOC(C(=O)Nc3c(C)n(C)n(-c4ccccc4)c3=O)C2)cc1OC (stereo not given)
inactive: growth inhibition [1] -9.01% | growth inhibition [2] -7.64% | viability increase [3] 1.69% | viability [4] 102% | viability [5] 106% | inhibition [6] 0.4% | RAM network inhibition [7] 4.75%

CCN1CCN(CCNC(=O)c2ccc(CS(=O)(=O)c3c(Cl)cccc3Cl)o2)CC1
inactive: growth inhibition [1] 5.83% | growth inhibition [2] 6.53% | viability increase [3] -1.94% | viability [4] 110% | viability [5] 103% | inhibition [6] 2.98% | RAM network inhibition [7] 1.59%

CCc1ccc(C2N(c3ccc(OC)cc3)C(=O)C3CCCN32)cc1 (stereo not given)
inactive: growth inhibition [1] 2.83% | growth inhibition [2] -2.37% | viability increase [3] -1.6% | viability [4] 95.3% | viability [5] 101% | inhibition [6] 0.83% | RAM network inhibition [7] 0.23%

Cc1ccc(C2CC(c3ccc(F)cc3)Nc3nc(N)nn32)cc1 (stereo not given)
inactive: growth inhibition [1] -3.28% | growth inhibition [2] 5.93% | viability increase [3] -3.44% | viability [4] 99.8% | viability [5] 86.7% | inhibition [6] 0.25% | RAM network inhibition [7] 2.86%

O=C(NCc1cccnc1)c1cnn2ccccc12
inactive: growth inhibition [1] -7.88% | growth inhibition [2] -0.235% | viability increase [3] -1.28% | viability [4] 106% | viability [5] 90.9% | inhibition [6] 1.62% | RAM network inhibition [7] 0.38%

COC(=O)C1C(=O)CC(C)(O)C(C(=O)OC)C1c1ccc2c(c1)OCO2 (stereo not given)
inactive: growth inhibition [1] -10.3% | growth inhibition [2] -17% | viability increase [3] 0.03% | viability [4] 92.3% | viability [5] 98.5% | inhibition [6] 1.74% | RAM network inhibition [7] 0.48%

CCOc1cc(-c2nc(-c3ccncc3)no2)cc(OCC)c1OCC
inactive: growth inhibition [1] -5.04% | growth inhibition [2] -6.19% | viability increase [3] -5.6% | viability [4] 60.1% | viability [5] 65% | inhibition [6] 1.08% | RAM network inhibition [7] 5.16%

Cc1ccccc1-n1nc(-c2ccc(N)cc2)cc1N
inactive: growth inhibition [1] 3.39% | growth inhibition [2] 2.1% | viability increase [3] -2.52% | viability [4] 101% | viability [5] 94.7% | inhibition [6] 0.8% | RAM network inhibition [7] 2.8%

CCCc1cc(=O)oc2cc3occ(C)c3cc12
inactive: growth inhibition [1] -10.3% | growth inhibition [2] 2.5% | viability increase [3] -2.52% | viability [4] 93.6% | viability [5] 97.6% | inhibition [6] 1.23% | RAM network inhibition [7] 4.79%

CCS(=O)(=O)NCCc1csc(-c2cccnc2)n1
inactive: growth inhibition [1] -1.29% | growth inhibition [2] -6.54% | viability increase [3] -0.37% | viability [4] 102% | viability [5] 102% | inhibition [6] 2.48% | RAM network inhibition [7] 6.14%

O=C1C(C=NCCN2CCOCC2)=C(O)c2ccccc21
inactive: growth inhibition [1] -15.9% | growth inhibition [2] -26.8% | viability increase [3] -1.88% | viability [4] 100% | viability [5] 92.4% | inhibition [6] 2.4% | RAM network inhibition [7] 3.56%

Cc1cc(Nc2ccccc2F)n2nc(C)nc2n1
inactive: growth inhibition [1] -13% | growth inhibition [2] -6.23% | viability increase [3] -1.87% | viability [4] 99.2% | viability [5] 99.5% | inhibition [6] 1.95% | RAM network inhibition [7] 0.37%

Cc1cc(NC(=O)c2cc(C3CC3)on2)n(-c2ccccc2)n1
inactive: growth inhibition [1] -16.2% | growth inhibition [2] -17.8% | viability increase [3] -0.45% | viability [4] 101% | viability [5] 99.6% | inhibition [6] 0.355% | RAM network inhibition [7] 8.58%

COc1ccc(C2N3CC4(C)CN2CC(C)(C3)C4)cc1OC (stereo not given)
inactive: growth inhibition [1] -3.73% | growth inhibition [2] -17.4% | viability increase [3] -0.73% | viability [4] 105% | viability [5] 101% | inhibition [6] 1.08% | RAM network inhibition [7] 0.83%

NCCCC(=O)N1c2ccccc2Sc2ccccc21
inactive: growth inhibition [1] -16% | growth inhibition [2] 3.53% | viability increase [3] -2.97% | viability [4] 73.2% | viability [5] 73.9% | inhibition [6] 2.5% | RAM network inhibition [7] 0.52%

COc1ccc(CN2CCN(c3ncccn3)CC2)c(OC)c1
inactive: growth inhibition [1] -0.81% | growth inhibition [2] 3.13% | viability increase [3] -1.8% | viability [4] 94.5% | viability [5] 89.3% | inhibition [6] 1.24% | RAM network inhibition [7] 6.9%
